According to PMC7452664 (International Journal for Parasitology: Drugs and Drug …, 2020):
Entries after “also recorded” stand apart in the source; their conditions may differ. Like-named read-outs stand apart in the source and are kept apart here.

Legend:
[1] = system: P. falciparum 3D7 intraerythrocytic stage; experiment: P. falciparum growth inhibition assay; assay type: cell-based, Plasmodium falciparum; conditions: for IC50: 3D7, 48 h, read-out: IC50 P. falciparum
Procedure, shortened: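 Sorbitol-synchronized 3D7 rings in RBCs at 3% hematocrit, 0.8% parasitemia. Exposed 48 h at 37 °C (5% CO2, 2% O2, 93% N2), in triplicate. Chloroquine 80 nM as reference. Parasitemia measured by flow cytometry after SYTO 11 staining, with uninfected and untreated infected controls. Values standardized to chloroquine; inhibition versus untreated; IC50 from sigmoidal variable-slope fit.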

[2] = system: L. infantum promastigotes; experiment: Anti-L. infantum promastigotes drug test; assay type: cell-based, Leishmania infantum; conditions: 48 h; for parasite-killing effect on promastigotes: data not shown
Procedure, shortened: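 Promastigotes from a 4-day culture, 1 × 10^5/well, exposed to increasing concentrations for 48 h at 26 °C. Amphotericin B 0.25 μM as positive control. Cells lysed (1% Triton X-100, 2.9% sodium citrate), then 5 mM p-nitrophenyl phosphate added for 2 h at 37 °C. Stopped with 1 N NaOH and read at OD 405 nm. Inhibition calculated versus untreated controls.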

[3] = system: T. cruzi intracellular amastigotes; experiment: Drug test on intracellular amastigotes of T. cruzi; assay type: cell-based, Trypanosoma cruzi; conditions: 72 h; for inhibition of T. cruzi amastigote numbers (highest reduction): concentration not given; for IC50: Trypanosoma cruzi, Vero; for antitrypanosomal activity on T. cruzi: data not shown
Procedure, shortened: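 Gamma-irradiated (2200 rad) Vero cells, 3.6 × 10^4/well, plated overnight at 37 °C, 5% CO2. […] Serial dilutions added for 72 h, in quadruplicate, with benznidazole 2 μM as control. Fluorescence read at Ex 544/Em 612 nm. Inhibition versus infected untreated wells; IC50 from sigmoidal variable-slope fit.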

[4] = system: T. brucei brucei 427 strain, bloodstream stage; experiment: Screening of drugs against T. brucei; assay type: cell-based, Trypanosoma brucei brucei; conditions: for IC50: Trypanosoma brucei
Procedure, shortened: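 Strain 427 bloodstream forms in HMI-9 were pelleted (900 g, 10 min) and seeded at 5 × 10^5/well in warm medium with serial dilutions, in triplicate. Suramin 100 μM as positive control. After 24 h, Alamar Blue added and incubated 4 h at 37 °C. Fluorescence read at Ex 530/Em 590 nm. Inhibition versus untreated; IC50 from sigmoidal variable-slope fit.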

[5] = ref Schaefer et al., 2012; cited from earlier work
[6] = system: L. infantum intra-macrophage amastigotes; experiment: Drug test on L. infantum intra-macrophage amastigotes; assay type: cell-based, Leishmania infantum; conditions: for decrease of number of intracellular amastigotes / reduction of percentage of infected macrophages: highest non-cytotoxic dose; for IC50: Leishmania infantum, U-937, 48 h, read-out: IC50 (parasite-killing activity, L. infantum intracellular amastigotes)
Procedure, shortened: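 U937 cells were PMA-differentiated (50 nM, 48 h) and infected with 6-day metacyclic promastigotes at 10:1 for 24 h, then washed. Infected cells (5 × 10^4) were treated for 48 h in chamber slides, in duplicate, at concentrations non-toxic to macrophages (MTT, 48 h). Meglumine antimoniate 273 μM as control. Methanol-fixed, Giemsa-stained; 200 cells counted for infected macrophages and amastigotes.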

T. brucei [7] = conditions: ref Barnard et al., 1993; cited from earlier work
[8] = ref Barnard et al., 1993; cited from earlier work
[9] = system: L. mexicana promastigotes; conditions: concentrations as high as 0.5 mM; ref Turrens and Cazzulo, 1987; cited from earlier work
T. cruzi epimastigotes = conditions: read-out: IC50 T. cruzi epimastigotes; ref Turrens, 1986; cited from earlier work
BS forms of T.brucei = conditions: read-out: IC50 BS forms of T.brucei; ref Chambers et al., 2008; cited from earlier work
T. brucei [10] = conditions: read-out: IC50 T. brucei; different T. brucei strain; ref Barquilla et al., 2008; cited from earlier work
[11] = read-out: IC50 T. cruzi intracelular amastigotes
[12] = 24 h, read-out: IC50 T. brucei Bloodstream stage
[13] = 24 h, read-out: IC50 T. brucei brucei
[14] = read-out: IC50 T. cruzi amastigotes

O=CC[C@@H](O)[C@H](O)[C@H](O)CO [2DG, 2-deoxy-D-glucose]
P. falciparum growth inhibition ([1]; 48 h): growth inhibition values close to those obtained by CQ | parasite-killing effect on promastigotes ([2]; 0.2 mM): slight parasite-killing effect | inhibition of T. cruzi amastigote numbers (highest reduction) [3]: 89.3% | IC50 [3, 11]: 7270 ± 0.47 µM | parasite-killing activity on T. brucei ([4]; 24 h): No parasite-killing activity was detected

O=C(O)C(=O)CBr [3BP, 3-bromopyruvic acid]
safety in rodents [5]: apparently being safe in rodents, where only a reduction in body weight was recorded | decrease of number of intracellular amastigotes ([6]; 75 μM, 48 h): 78.3% | reduction of percentage of infected macrophages ([6]; 75 μM, 48 h): 48.4% | IC50 [6]: 24.9 µM | P. falciparum growth inhibition ([1]; 48 h): slight effect on parasite growth inhibition; also recorded: no efficacy | concentration inhibiting motility and growth of T. brucei (T. brucei [7]): 13.4 µM | toxicity in humans [8]: toxicity in humans | parasite-killing effect on promastigotes ([2]; 37 μM): slight parasite-killing effect | antitrypanosomal activity on T. cruzi [3]: did not show consistent antitrypanosomal activity; also recorded: no efficacy | parasite-killing activity on T. brucei ([4]; 24 h, concentration not given): 93.2% | IC50 [4, 12]: 76.6 µM | IC50 [4, 13]: 76.6 µM

C[C@@H]1[C@H](O)[C@@H](C)/C=C/C=C/C=C/C=C/C=C/C=C/C=C/[C@H](O[C@@H]2O[C@H](C)[C@@H](O)[C@H](N)[C@@H]2O)C[C@@H]2O[C@](O)(C[C@@H](O)C[C@@H](O)[C@H](O)CC[C@@H](O)C[C@@H](O)CC(=O)O[C@H]1C)C[C@H](O)[C@H]2C(=O)O [AmB, amphotericyn B]
survival rate of L. infantum promastigotes ([2]; 0.25 μM): 36%

CCN(CC)CCCC(C)Nc1ccnc2cc(Cl)ccc12 (stereo not drawn) [CQ, chloroquine]
inhibition at 0.08 µM ([1]; Plasmodium falciparum, 3D7, read-out: parasite growth inhibition): > 90%

O=C(O)C(Cl)Cl [DCA, dichloroacetic acid]
decrease of number of intracellular amastigotes ([6]; 25 mM, 48 h): 90.7% | reduction of percentage of infected macrophages ([6]; 25 mM, 48 h): 74.4% | IC50 [6]: 632 µM | P. falciparum growth inhibition ([1]; 48 h): growth inhibition values close to those obtained by CQ | effect on L. infantum promastigote survival [2]: did not detectably impair | IC50 [3, 14]: 25800 µM | IC50 [3, 11]: 25800 ± 59 µM | inhibition of T. cruzi amastigotes, highest value ([3]; high concentrations (up to 100 mM)): 74.1% | concentration achieving complete clearance of cultured T. brucei brucei ([4]; 24 h): 12.5 mM | IC50 [4, 12]: 1240 µM

O=C(O)c1nn(Cc2ccc(Cl)cc2Cl)c2ccccc12 [LND, lonidamine]
effect on L. mexicana promastigotes [9]: only a leishmaniostatic effect was observed | IC50 (T. cruzi epimastigotes): 80 µM | concentration of peak antimalarial activity ([1]; 48 h): 300 µM | IC50 ([1]; Plasmodium falciparum): 209 µM | effect on L. infantum promastigote survival [2]: did not detectably impair; also recorded: no effect was detected | IC50 (BS forms of T.brucei): 50 µM | inhibition of T. cruzi amastigote numbers (highest reduction) [3]: 99.4% | IC50 [3, 14]: 82.4 µM | IC50 [3, 11]: 82.4 µM | parasite-killing activity on T. brucei ([4]; 24 h, concentration not given): 97.7% | IC50 [4, 12]: 26.8 µM | IC50 [4, 13]: 26.8 µM

CN(C)C(=N)N=C(N)N [MET, metformin]
P. falciparum growth inhibition ([1]; 48 h): growth inhibition values close to those obtained by CQ | effect on L. infantum promastigote survival [2]: did not detectably impair | IC50 [3, 14]: 18500 µM | IC50 [3, 11]: 18500 ± 18 µM | parasite elimination, T. brucei ([4]; 20 mM, 24 h): 57% | IC50 [4, 12]: 17300 ± 15 µM

CO[C@H]1C[C@@H]2CC[C@@H](C)[C@@](O)(O2)C(=O)C(=O)N2CCCC[C@H]2C(=O)O[C@H]([C@H](C)C[C@@H]2CC[C@@H](O)[C@H](OC)C2)CC(=O)[C@H](C)/C=C(\C)[C@@H](O)[C@@H](OC)C(=O)[C@H](C)C[C@H](C)/C=C/C=C/C=C/1C [SIR, sirolimus]
effect on parasite burden and infected macrophages ([6]; 10 μM, data not shown): modest increase of the parasite burden and number of infected macrophages | anti-parasitic effect on L. infantum intra-macrophage amastigotes ([6]; 48 h, data not shown): did not show any parasiticidal effect; also recorded: increase of parasite load | P. falciparum growth inhibition ([1]; 48 h): growth inhibition values close to those obtained by CQ | IC50 ([1]; Plasmodium falciparum): ~2.5 µM | effect on L. infantum promastigote survival [2]: did not detectably impair | IC50 (T. brucei [10]): 0.152 µM | antitrypanosomal activity on T. cruzi [3]: did not show consistent antitrypanosomal activity; also recorded: did not affect the viability | concentration achieving complete clearance of cultured T. brucei brucei ([4]; 24 h): 0.00685 mM | IC50 [4, 12]: 2.14 µM

Cc1ccc(C(=O)Nc2ccc(S(=O)(=O)O)c3cc(S(=O)(=O)O)cc(S(=O)(=O)O)c23)cc1NC(=O)c1cccc(NC(=O)Nc2cccc(C(=O)Nc3cc(C(=O)Nc4ccc(S(=O)(=O)O)c5cc(S(=O)(=O)O)cc(S(=O)(=O)O)c45)ccc3C)c2)c1 [SUR, suramin]
parasite clearance, T. brucei ([4]; 100 μM, control drug): 96%
